pEC50: −log10 of the molar value.
Experiments:
[1] = target: T1, Cannabinoid receptor 2 (Homo sapiens, UniProt P34972); experiment: Agonist activity at recombinant human CB2 receptor expressed in HEK293 cells assessed as increase in beta arrestin recruitment measured after 2 to 3 hrs by PathHunter assay; type: functional, cell-based
[2] = Half life in rat liver microsomes; type: ADME, microsome
[3] = target: Cannabinoid receptor 1 (Rattus norvegicus, UniProt P20272); experiment: Agonist activity at recombinant rat CB1 receptor expressed in HEK293 cells assessed as increase in beta arrestin recruitment measured after 2 to 3 hrs by PathHunter assay; type: functional, cell-based
[4] = target: T2, Cannabinoid receptor 1 (Homo sapiens, UniProt P21554); experiment: Agonist activity at recombinant human CB1 receptor expressed in HEK293 cells assessed as increase in beta arrestin recruitment measured after 2 to 3 hrs by PathHunter assay; type: functional, cell-based
[5] = target: T1, Cannabinoid receptor 2; experiment: Agonist activity at recombinant human CB2 receptor expressed in HEK293 cells assessed as increase in beta arrestin recruitment measured after 2 to 3 hrs by PathHunter assay relative to CP55940; type: functional, cell-based
[6] = target: T3, Cannabinoid receptor 2 (Rattus norvegicus) (UniProt Q9QZN9); experiment: Agonist activity at recombinant rat CB2 receptor expressed in HEK293 cells assessed as increase in beta arrestin recruitment measured after 2 to 3 hrs by PathHunter assay relative to CP55940; type: functional, cell-based
T3 sequence (whole entry): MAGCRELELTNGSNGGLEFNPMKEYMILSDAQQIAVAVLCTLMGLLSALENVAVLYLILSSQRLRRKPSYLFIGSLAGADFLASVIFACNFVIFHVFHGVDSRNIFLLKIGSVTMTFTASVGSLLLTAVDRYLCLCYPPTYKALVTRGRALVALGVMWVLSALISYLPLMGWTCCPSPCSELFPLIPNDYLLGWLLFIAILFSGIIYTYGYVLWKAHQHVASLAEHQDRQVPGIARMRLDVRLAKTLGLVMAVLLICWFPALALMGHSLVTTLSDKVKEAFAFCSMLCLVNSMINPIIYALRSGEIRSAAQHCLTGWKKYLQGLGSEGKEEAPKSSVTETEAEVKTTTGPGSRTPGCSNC
In short: (§1)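 Beta-arrestin recruitment EC50 is the mean of three or more independent experiments (logSD < 0.4). Intrinsic activity (Emax) is expressed relative to CP-55,940 set at 100.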

[7] = target: T4, Cannabinoid receptor 2 (Rattus norvegicus, UniProt Q9QZN9); experiment: Agonist activity at recombinant rat CB2 receptor expressed in HEK293 cells assessed as increase in beta arrestin recruitment measured after 2 to 3 hrs by PathHunter assay; type: functional, cell-based
T4 sequence (Q9QZN9 whole entry): T3 sequence (whole entry)

[8] = Half life in human liver microsomes; type: ADME, microsome
[9] = Half life in mouse liver microsomes; type: ADME, microsome
[10] = tested on: Rattus norvegicus; experiment: Toxicity in Sprague-Dawley rat assessed as change in body temperature up to 100 mg/kg, po; type: organism-based; conditions: in vivo
[11] = Ratio of drug level in brain to plasma in Sprague-Dawley rat at 3 mg/kg, po measured after 2 hrs; type: ADME, organism-based; conditions: brain and plasma, read-out: BPR
[12] = tested on: Rattus norvegicus; experiment: Toxicity in Sprague-Dawley rat assessed as effect on locomotor activity up to 100 mg/kg, po; type: organism-based; conditions: in vivo
[13] = tested on: Rattus norvegicus; experiment: Toxicity in Sprague-Dawley rat assessed as decrease in core body temperature at 0.3 mg/kg, po measured after 60 mins by rectal probe method; type: organism-based; conditions: in vivo, 1 h
[14] = target: T3, Cannabinoid receptor 2 (Rattus norvegicus); experiment: Induction of recombinant HA-tagged rat CB2 receptor internalization expressed in CHOK1 cells at 10 uM measured after 1 hr by time-resolved flow cytometry relative to CP55940; type: functional, cell-based
[15] = target: Cannabinoid receptor 1 (Rattus norvegicus) (UniProt P20272); experiment: Agonist activity at recombinant rat CB1 receptor expressed in HEK293 cells assessed as increase in beta arrestin recruitment measured after 2 to 3 hrs by PathHunter assay relative to CP55940; type: functional, cell-based; in short: as §1
[16] = target: T2, Cannabinoid receptor 1; experiment: Agonist activity at recombinant human CB1 receptor expressed in HEK293 cells assessed as increase in beta arrestin recruitment measured after 2 to 3 hrs by PathHunter assay relative to CP55940; type: functional, cell-based; in short: as §1

T1 sequence (P34972 whole entry): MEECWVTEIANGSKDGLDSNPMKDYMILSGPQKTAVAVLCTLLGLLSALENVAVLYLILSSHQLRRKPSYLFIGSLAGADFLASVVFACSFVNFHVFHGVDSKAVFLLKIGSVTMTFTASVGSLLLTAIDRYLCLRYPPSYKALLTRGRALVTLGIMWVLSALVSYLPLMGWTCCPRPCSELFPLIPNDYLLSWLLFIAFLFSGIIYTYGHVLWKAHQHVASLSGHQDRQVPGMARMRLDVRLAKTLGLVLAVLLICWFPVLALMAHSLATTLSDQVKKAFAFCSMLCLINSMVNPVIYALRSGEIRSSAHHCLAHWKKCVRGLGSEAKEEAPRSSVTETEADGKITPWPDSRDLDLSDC
T2 sequence (P21554 whole entry): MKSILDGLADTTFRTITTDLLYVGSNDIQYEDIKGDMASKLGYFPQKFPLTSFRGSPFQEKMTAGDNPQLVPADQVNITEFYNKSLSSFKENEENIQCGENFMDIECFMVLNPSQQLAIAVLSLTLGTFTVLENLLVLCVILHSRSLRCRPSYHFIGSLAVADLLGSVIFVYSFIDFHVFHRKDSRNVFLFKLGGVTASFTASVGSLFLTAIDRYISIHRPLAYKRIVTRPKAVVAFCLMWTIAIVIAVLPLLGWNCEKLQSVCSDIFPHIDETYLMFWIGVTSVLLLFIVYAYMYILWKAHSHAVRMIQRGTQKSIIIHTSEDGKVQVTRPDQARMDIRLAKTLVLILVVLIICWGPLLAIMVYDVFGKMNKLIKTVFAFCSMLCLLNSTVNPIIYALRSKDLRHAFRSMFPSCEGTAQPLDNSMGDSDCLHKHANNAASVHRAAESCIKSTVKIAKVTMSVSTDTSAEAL
Cannabinoid receptor 1 (Rattus norvegicus, UniProt P20272), sequence (P20272 whole entry): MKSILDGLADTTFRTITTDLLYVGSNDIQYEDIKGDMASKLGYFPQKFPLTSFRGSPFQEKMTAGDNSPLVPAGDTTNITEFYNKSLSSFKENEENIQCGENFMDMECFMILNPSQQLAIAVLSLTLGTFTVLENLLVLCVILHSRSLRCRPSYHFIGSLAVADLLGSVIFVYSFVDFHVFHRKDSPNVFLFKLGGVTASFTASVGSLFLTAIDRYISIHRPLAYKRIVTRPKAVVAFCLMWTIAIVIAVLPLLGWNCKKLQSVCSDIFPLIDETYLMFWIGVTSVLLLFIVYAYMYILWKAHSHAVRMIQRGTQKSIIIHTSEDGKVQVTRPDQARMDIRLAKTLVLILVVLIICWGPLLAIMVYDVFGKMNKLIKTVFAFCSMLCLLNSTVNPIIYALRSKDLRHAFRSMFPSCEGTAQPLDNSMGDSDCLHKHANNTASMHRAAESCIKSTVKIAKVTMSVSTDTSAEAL
Cannabinoid receptor 1 (Rattus norvegicus), sequence (P20272 whole entry): as above

SMILES	pEC50 [1]	half-life [2]	pEC50 [3]	pEC50 [4]	Emax [5]	Emax [6]	pEC50 [7]	half-life [8]	half-life [9]	Activity [10]	Kp at 2 h [11]	Activity [12]	Activity [13]	Activity [14]	Emax [15]	Emax [16]
O=C(NC1(CO)CCCC1)c1nn(-c2c[n+]([O-])ccn2)c2c1C[C@@H]1C[C@H]21	8.25	> 1 h	< 5.00	< 5.00	112%	106%	8.17	> 1 h	–	–	–	–	–	–	–	–
O=C(NC1(C(F)(F)F)CCC1)c1nn(-c2c[n+]([O-])ccn2)c2c1C[C@@H]1C[C@H]21	8.92	> 1 h	< 5.00	< 5.00	115%	106%	8.80	> 1 h	–	–	–	–	–	–	–	–
CC(C)(CO)NC(=O)c1nn(-c2cnccn2)c2c1C[C@H]1C[C@@H]21	–	> 1 h	–	–	–	85%	–	> 1 h	> 1 h	–	–	–	–	–	–	–
CC(C)(NC(=O)c1nn(-c2c[n+]([O-])ccn2)c2c1C[C@@H]1C[C@H]21)C(F)(F)F	8.64	> 1 h	< 5.00	< 5.00	108%	98%	8.20	> 1 h	–	Non-Toxic	0.83	Non-Toxic	–	–	–	–
O=C(N[C@@H](CO)C(F)(F)F)c1nn(-c2c[n+]([O-])ccn2)c2c1C[C@@H]1C[C@H]21	7.76	> 1 h	< 5.00	< 5.00	119%	107%	7.46	> 1 h	–	–	–	–	–	–	–	–
O=C(N[C@H](CO)c1ccccc1)c1nn(-c2c[n+]([O-])ccn2)c2c1C[C@@H]1C[C@H]21	–	> 1 h	< 5.00	< 5.00	96%	72%	7.22	> 1 h	–	–	–	–	–	–	–	–
CC1(NC(=O)c2nn(-c3c[n+]([O-])ccn3)c3c2C[C@@H]2C[C@H]32)CC1	7.04	–	< 5.00	< 5.00	102%	81%	6.54	–	–	–	–	–	–	–	–	–
CC(C)(C)[C@@H](CO)NC(=O)c1nn(-c2cnccn2)c2c1C[C@H]1C[C@@H]21	7.59	0.633 h	< 5.00	< 5.00	104%	78%	7.68	> 1 h	0.15 h	–	–	–	–	–	–	–
CC(C)(C)[C@H](CO)NC(=O)c1nn(-c2cnccn2)c2c1C[C@@H]1C[C@H]21	6.25	–	–	< 5.00	78%	–	–	–	–	–	–	–	–	–	–	–
CCCCCCC(C)(C)c1ccc([C@@H]2C[C@H](O)CC[C@H]2CCCO)c(O)c1 [CP-55940]	–	–	–	–	–	–	–	–	–	–	–	–	Toxic	–	–	–
CC(C)(CO)NC(=O)c1nn(-c2ccc(F)cc2F)c2c1C[C@H]1C[C@@H]21	–	–	–	–	–	46%	–	–	–	–	–	–	–	68%	–	–
O=C(NC1(C(F)(F)F)CC1)c1nn(-c2c[n+]([O-])ccn2)c2c1C[C@@H]1C[C@H]21	–	> 1 h	< 5.00	< 5.00	–	103%	7.84	> 1 h	–	–	–	–	–	–	–	–
CC(C)(C)[C@@H](CF)NC(=O)c1nn(-c2c[n+]([O-])ccn2)c2c1C[C@@H]1C[C@H]21	8.92	> 1 h	6.08	5.96	107%	97%	8.82	> 1 h	–	–	–	–	–	–	107%	105%
CC(C)(C)[C@@H](CO)NC(=O)c1nn(-c2cnccn2)c2c1C[C@@H]1C[C@H]21	7.23	> 1 h	< 5.00	< 5.00	107%	95%	7.28	> 1 h	0.4 h	–	0.1	–	–	–	–	–
CC(C)[C@@H](CF)NC(=O)c1nn(-c2c[n+]([O-])ccn2)c2c1C[C@@H]1C[C@H]21	8.42	> 1 h	5.57	5.21	98%	87%	8.19	> 1 h	–	–	–	–	–	–	74%	96%
CC(C)[C@@H](CO)NC(=O)c1nn(-c2c[n+]([O-])ccn2)c2c1C[C@@H]1C[C@H]21	7.34	> 1 h	< 5.00	< 5.00	103%	88%	7.26	> 1 h	–	–	–	–	–	–	–	–
O=C(N[C@H](CO)C(F)(F)F)c1nn(-c2c[n+]([O-])ccn2)c2c1C[C@@H]1C[C@H]21	6.55	> 1 h	< 5.00	< 5.00	98%	85%	6.28	> 1 h	–	–	–	–	–	–	–	–

Source: ChEMBL document CHEMBL4138258 (ACS Med Chem Lett, 2017)
